In assay [1] the test system is Mus musculus. The assay is described as follows: Ratio of percent of Tumor necrosis factor alpha measured in the presence with respect to that measured when animals were treated only with LPS;Mice were intraperitoneally injected with 10 ug of LPS alone or premixed with 20 ug of each compound. It is filed as functional. The method in brief: (§1)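 Mice were given 10 µg LPS ip, either alone or premixed with 20 µg compound in PBS containing 40% DMSO. Mice were bled after 1 h and serum TNF-α was measured by ELISA. Values are % of the TNF-α in mice given LPS alone (100%), as mean ± SD of seven mice per group.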

Assay [2] is filed under the species Mus musculus. The assay is described as follows: In vitro inhibitory concentration necessary to neutralize Escherichia coli 1,4''-diphosphoryl lipid A. It is filed as functional, organism-based. The essentials: (§2)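 Chromogenic Limulus amebocyte lysate assay, which detects free LPS or diphosphoryl lipid A left unneutralized by the test compound. Compounds were tested by 2-fold serial dilution. IC50 is the concentration that neutralizes 50% of the LPS or lipid A in vitro.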

The species named for assay [3] is Mus musculus. The assay is described as follows: In vitro inhibitory concentration necessary to neutralize Gram-negative bacterial lipopolysaccharide in mouse model. It is filed as functional, organism-based. The method in brief:
as §2

The subject of assay [4] is Mus musculus. The assay is described as follows: Ratio of percent of Tumor necrosis factor alpha measured in the presence with respect to that measured when animals were treated only with LPS;Mice were intraperitoneally injected with 10 ug of LPS alone or premixed with 20 ug of each compound;ND= Not determined. The format is functional. The method in brief:
as §1

In assay [5] the test system is Mus musculus. The assay is described as follows: Ratio of percent of Tumor necrosis factor alpha measured in the presence with respect to that measured when animals were treated only with LPS;Mice were intraperitoneally injected with 10 ug of LPS alone or premixed with 100 ug of compound. It is filed as functional, organism-based. The method in brief: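 Mice were given 10 µg LPS ip, alone or premixed with the test agent (peptoids 20 µg in PBS with 40% DMSO; polymyxin B or LALF-14 100 µg). Sera were collected after 1 h and TNF-α measured by ELISA. Values are % of the LPS-only TNF-α level, mean ± SD, seven mice per group.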

Residues, ends and D or L forms follow the SMILES beside them.

For `COc1ccc(CCN(CC(=O)N(CCC(c2ccccc2)c2ccccc2)CC(N)=O)C(=O)CNCCC(c2ccccc2)c2ccccc2)cc1`, the Ratio in the assay with Mus musculus [1] stood at 10. Also, the IC50 in the assay listed under Mus musculus [2] is greater than 250 µM; in the assay listed under Mus musculus [3] (Mus musculus), 50 µM.
Consider `CC(C)C[C@@H]1NC(=O)[C@H](CCCN=C(N)N)NC(=O)[C@H](CCCN=C(N)N)NC(=O)[C@H](Cc2ccccc2)NC(=O)[C@H]([C@@H](C)O)NC(=O)[C@@H]2CCCN2C(=O)[C@H](CCCCN)NC(=O)[C@@H](NC(=O)CN)CSSC[C@@H](C(=O)NCC(=O)O)NC(=O)[C@H](CCCCN)NC(=O)[C@H](Cc2ccc(O)cc2)NC(=O)[C@H](CCCCN)NC(=O)[C@H](Cc2c[nH]c3ccccc23)NC(=O)[C@H](CCCCN)NC1=O` (HELM PEPTIDE1{G.C.K.P.T.F.R.R.L.K.W.K.Y.K.C.G}$PEPTIDE1,PEPTIDE1,2:R3-15:R3$$$V2.0) [listing 1 of 2 here], for which the IC50 in the assay listed under Mus musculus [2] turned out to be 40 µM; in the assay listed under Mus musculus [3] (Mus musculus), 64 µM.
On to `CC(C)C[C@@H]1NC(=O)[C@H](CCCN=C(N)N)NC(=O)[C@H](CCCN=C(N)N)NC(=O)[C@H](Cc2ccccc2)NC(=O)[C@H]([C@@H](C)O)NC(=O)[C@@H]2CCCN2C(=O)[C@H](CCCCN)NC(=O)[C@@H](NC(=O)CN)CSSC[C@@H](C(=O)NCC(=O)O)NC(=O)[C@H](CCCCN)NC(=O)[C@H](Cc2ccc(O)cc2)NC(=O)[C@H](CCCCN)NC(=O)[C@H](Cc2c[nH]c3ccccc23)NC(=O)[C@H](CCCCN)NC1=O` (HELM PEPTIDE1{G.C.K.P.T.F.R.R.L.K.W.K.Y.K.C.G}$PEPTIDE1,PEPTIDE1,2:R3-15:R3$$$V2.0) [listing 2 of 2 here], for which the Ratio in the assay on Mus musculus [4] was found to be 67.
With `NC(=O)CN(CCC(c1ccccc1)c1ccccc1)C(=O)CN(CCC(c1ccccc1)c1ccccc1)C(=O)CNCC1CCCO1` (stereo unspecified) [TRIMER I], the Ratio in the assay with Mus musculus [1] stood at 71. Also, the IC50 was 250 µM in the assay filed under Mus musculus [2] and 40 µM in the assay listed under Mus musculus [3] (Mus musculus).
As for POLYMYXIN B [listing 1 of 2 here], in the assay filed under Mus musculus [3], the IC50 is less than 0.0001 µM.
Regarding POLYMYXIN B [listing 2 of 2 here], in the assay with Mus musculus [5], the Ratio was 5.
